# Most compounds without a hit are left out; they make up all but 1.8% or so of the library.
# bovine MsrA act – bovine MsrA enzyme activators, primary screen, biochemical, absorbance, HTS | purified bovine MsrA, absorbance read-out | activation, % at 10.6 µM | Methionine sulfoxide reductase A (Bos taurus) | 360,000 tested, 0.3% active | AID 602163, 2012; in the data active = activation above about 7.5%;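 note: 0% = vehicle and 100% = reference activator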
# SKN-1 block – suppressors of acrylamide-induced Pgst-4::GFP reporter in worms, primary screen, SKN-1 inhibitor project, whole organism, uHTS, GFP/RFP fluorescence ratio, strain VP596; C. elegans VP596 Pgst-4::GFP/RFP ratio, 24 h; inhibition, % at 21.8 µM; 360,000 tested, 0.49% active; AID 624304, 2012;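 active = interference check ratio from 0.5 to 1.5 plus GFP to RFP signal ratio inhibition reaching or exceeding a fixed threshold, cut at about 30% in these data, passing the limit was not always enough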
# MsrA inh – bovine MsrA enzyme inhibitors, primary screen, biochemical, absorbance, HTS | Methionine sulfoxide reductase A (Bos taurus) | purified bovine MsrA, absorbance read-out | inhibition, % at 15.5 µM | 360,000 tested, 0.75% active | AID 651718, 2012; in the data active = inhibition above about 4.5%;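 note: 0% = vehicle wells with enzyme and 100% = reference inhibitor wells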
# DAGLB inhibitor – DAGLB lipase inhibitors, primary screen, biochemical, fluorescence, HTS; inhibition, % at 5.17 µM; HEK293T DAGLB membrane lysate, EnzChek fluorogenic substrate; Diacylglycerol lipase-beta (Homo sapiens), Q8NCG7; 340,000 tested, 0.059% active; AID 504411, 2011; in the data active = inhibition above about 34%;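 note: 0% = enzyme with vehicle and 100% = wells lacking enzyme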
# Target sequence (Q8NCG7 whole entry, looked up): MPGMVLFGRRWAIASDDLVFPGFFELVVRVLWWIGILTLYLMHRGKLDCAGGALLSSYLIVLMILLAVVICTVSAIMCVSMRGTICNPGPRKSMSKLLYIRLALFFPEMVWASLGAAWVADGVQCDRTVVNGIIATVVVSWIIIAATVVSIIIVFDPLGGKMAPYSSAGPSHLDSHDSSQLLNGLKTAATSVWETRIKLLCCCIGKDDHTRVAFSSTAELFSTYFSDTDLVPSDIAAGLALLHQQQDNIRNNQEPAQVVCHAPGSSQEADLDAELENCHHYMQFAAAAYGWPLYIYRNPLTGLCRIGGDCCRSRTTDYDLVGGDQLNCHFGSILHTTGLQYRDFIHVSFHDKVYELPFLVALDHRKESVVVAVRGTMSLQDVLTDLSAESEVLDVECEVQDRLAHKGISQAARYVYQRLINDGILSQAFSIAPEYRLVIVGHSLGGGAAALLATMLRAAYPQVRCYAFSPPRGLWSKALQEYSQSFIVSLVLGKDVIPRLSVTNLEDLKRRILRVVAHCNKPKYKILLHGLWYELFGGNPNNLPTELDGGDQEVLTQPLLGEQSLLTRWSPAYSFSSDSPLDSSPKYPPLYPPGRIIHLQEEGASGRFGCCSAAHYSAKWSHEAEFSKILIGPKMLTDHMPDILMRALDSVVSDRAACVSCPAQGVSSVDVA
# MIN6 prolif-1 – inducers of MIN6 beta-cell proliferation, primary screen, ATP luminescence, uHTS; MIN6 cells proliferation, ATPlite luminescence, 48 h; cells starved in 0.2% serum; 100% = growth in 10% serum; proliferation, % at 10 µM; 330,000 tested, 0.29% active; AID 2380, 2010;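 active = compounds whose signal lies at least 3.5 SD above the mean of all wells on their plate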;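 note: 0% = DMSO-treated cells in low-serum medium and 100% = 10% serum control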
# MT1-MMP act inh – blockers of MT1-MMP proenzyme processing, primary screen, HT1080 RFP-PRO-GFP cells, GFP/RFP fluorescence; GFP/RFP ratio fluorescence, overnight; percent of plate control window, DMSO zero; GFP/RFP ratio change, % at 20 µM; 360,000 tested, 0.061% active; AID 651647, 2012;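 active = GFP/RFP ratio change of at least 30% with cell ATP level not reduced by more than half and red fluorescence within 50% of control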
#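 Assay system: HT1080 RFP-PRO-GFP cells. Benchmarks: DMSO vehicle wells and RFP-L50D-GFP reporter cell wells. Times: overnight cell settling, then overnight compound exposure, 37 °C, 5% CO2. Compound: 20 µM single dose, 1% DMSO. Read-out basis: GFP/RFP fluorescence ratio.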
# MIN6 prolif-2 – inducers of beta-cell proliferation in MIN6, confirmation, MIN6 cells, mouse; shares compounds with MIN6 prolif-1; ATPlite luminescence, 48 h; cells kept in 0.2% serum; scaled between 0.2% and 10% serum; proliferation increase, % at 50 µM; 920 tested, under 10 active;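 active = proliferation increase above 40% at any of the four tested concentrations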
# * = called active by the depositor; nt = not tested or not shown.
SMILES,bovine MsrA act,SKN-1 block,MsrA inh,DAGLB inhibitor,MIN6 prolif-1,MT1-MMP act inh,MIN6 prolif-2
COC(=O)C1=C(C)N(Cc2ccccc2C(F)(F)F)C(=NCc2ccc(OC)cc2)NC1c1ccccc1 (stereo not drawn),nt,nt,-1,nt,nt,nt,nt
CC(=O)Nc1cccc(NC(=O)CSc2nc(=O)n3cccc(C)c3n2)c1,-7,20,2,-2,2,5,nt
COc1cc2[nH]c(C(=O)N3CC(C)OC(C)C3)cc2c(OC)c1OC (stereo not drawn),-6,0,1,-2,9.0*,1,1
O=C(N[C@H](C(=O)N1CCC[C@H]1C(=O)NC1CCCC1)C1CCCCC1)C1CC1,nt,nt,-1,nt,nt,nt,nt
CC[C@@H](C)[C@H](N)C(=O)NC[C@H]1O[C@@H](n2cnc3c(N)ncnc32)[C@H](O)[C@@H]1O,-10,-2,-1,-2,nt,3,nt
CCC(C)Nc1nc(N)c([N+](=O)[O-])c(NCc2ccccc2)n1 (stereo not drawn),-2,7,2,-2,6.2*,9,-6
CN1CCN(CC(O)COC(c2ccccc2)c2ccccc2)CC1 (stereo not drawn),-7,4,1,nt,8.2*,3,-2
COC(=O)c1sccc1NC(=O)c1c(Cl)cnn1C,1,-4,-1,-6,9.0*,-3,1
Cc1ccc(-n2c(C)c([N+](=O)[O-])c3ccc(O)cc32)cc1,nt,nt,1,nt,7.7*,nt,-6
COc1ccc(NC(=O)CSc2ccccc2)cc1S(=O)(=O)N1CCCCC1,-4,12,1,-1,4.7*,1,-6
O=S(=O)(c1ccccc1Cl)N1CCCC(c2nc(-c3cccnc3)no2)C1 (stereo not drawn),-8,-6,-1,-1,7.4*,3,-4
COc1ccc(/C=C/C(=O)Nc2cc(S(=O)(=O)N3CCOCC3)ccc2N2CCCC2)cc1OC,-8,-12,3,0,7.3*,-4,1
O=C(CSCc1c(Cl)cccc1Cl)NCc1ccco1,-2,0,-1,-9,9.2*,3,-3
O=C1NC(c2ccccc2)Nc2c1sc(=S)n2-c1ccccc1 (stereo not drawn),-2,22,2,8,-3,-6,nt
O=C(COC(=O)c1cc(-c2cccs2)nc2ccccc12)NCc1ccco1,-2,0,0,-3,-1,4,nt
COc1ccc(C2=Nn3c(nnc3-c3ccccc3C(F)(F)F)SC2)cc1OC1CCOC1 (stereo not drawn),-7,0,2,2,8.8*,-1,-6
O=C(O)c1cccc(COc2ccc3c(c2)CCC3)c1,-1,-10,1,5,-4,0,nt
O=C(CN(Cc1ccccc1)C(=O)CNS(=O)(=O)c1ccc(Cl)cc1)NCC1CCCO1 (stereo not drawn),-3,10,-2,1,0.0*,0,2
O=C1CN(S(=O)(=O)c2ccccc2)c2ccccc2N1,-10,-10,1,1,13*,1,-1
COc1ccc(-n2c(C)c(C(C)=O)c3cc(OC(C)=O)ccc32)cc1,-4,16,1,1,5.3*,-13,-5
Cc1ccccc1C(=O)Nc1ccnn1C1CCN(Cc2ccccn2)CC1,-5,3,-1,-2,-6,-4,nt
COc1ccccc1N(CC(=O)NCCSc1ccccn1)S(=O)(=O)c1ccccc1,1,12,0,0,19*,-1,-2
Cc1ccsc1/C=N/NC(=O)CNC(=O)c1cccc([N+](=O)[O-])c1C,-2,7,1,-1,8.1*,5,-2
CCOc1cccc(/C=N/Nc2ccc(S(=O)(=O)N(CC)CC)cn2)c1O,-2,3,2,7,-6,-3,nt
Cc1ccc(C(=O)CNc2ccc(Br)cc2)cc1,2,-22,-1,-7,-2,1,nt
SMILES,bovine MsrA act,SKN-1 block,MsrA inh,DAGLB inhibitor,MIN6 prolif-1,MT1-MMP act inh,MIN6 prolif-2
CCCCNc1cccc2c1S(=O)(=O)N[C@H](CC(C)C)CO2,nt,nt,2,nt,nt,nt,nt
Cc1ccc2c(n1)sc1c(-c3ccccc3)c(C#N)c(N)nc12,-2,-18,0,-9,5.9*,3,5
CC(C)[C@H](NS(=O)(=O)c1ccccc1)C(=O)OCC(=O)Nc1ccc2c(c1)OCO2,-4,-2,0,-2,4.6*,2,0
CC1Oc2ccccc2N(CC(=O)N(Cc2ccccc2)Cc2ccccn2)C1=O (stereo not drawn),-2,-3,0,-4,10*,-1,-1
O=C(NCCC1CCCCN1S(=O)(=O)c1ccccc1)C(=O)NC1CC1 (stereo not drawn),-2,3,0,-5,12*,5,-1
N#Cc1nc(-c2ccco2)oc1NCc1ccccc1Cl,5,7,1,nt,4.6*,8,3
O=C(Nc1ccc(S(=O)(=O)N2CCOCC2)cc1)C1CC(=O)N(c2ccc(F)cc2)C1 (stereo not drawn),-3,-4,-1,0,0,-2,nt
CC(=O)N1CCN(CCS(=O)(=O)c2cc(Cl)ccc2Cl)CC1,-2,-12,-1,0,-6,1,nt
COC(=O)Cc1nnn2c1[C@H](C)[C@H](c1ccccc1Br)OC[C@@H]2c1ccccc1,nt,nt,0,nt,nt,nt,nt
CCc1c(Cc2cccc(F)c2)ncn1CCc1ccccc1OC,nt,nt,0,nt,nt,nt,nt
COc1ccc(C(=O)N/N=C/c2ccc(N(C)c3ccccc3)cc2)cc1,-5,-6,2,nt,-3,3,nt
O=C(Nc1nc(-c2cc(F)ccc2F)cs1)c1ccccn1,-1,38*,0,-18,-6,2,nt
Fc1ccccc1N1CCN(c2ncnc3nc[nH]c23)CC1,0,-9,0,1,11*,11,0
O=C1/C(=C\c2cccc([N+](=O)[O-])c2O)SC(=S)N1Cc1ccccc1,-2,15,0,20,nt,91,nt
CC(C)NC(=O)CSc1ncccc1-c1nc2ccccc2[nH]1,-3,15,1,-3,-2,-1,nt
O=S1(=O)N[C@H](Cc2ccccc2)COc2cccc(F)c21,nt,nt,3,nt,nt,nt,nt

# Bioassay records from PubChem.
